According to ChEMBL document CHEMBL1124809, “Synthesis and biological evaluation of analogues of Pro-Leu-Gly-NH2 modified at the leucyl residue” (J Med Chem, 1990):
Activity calls are given as the source filed them. The rule behind the calls is not given here. Where a SMILES comes first, the peptide text is derived from it. [ ]: non-standard residue; d: D form. Phe(4-NO2) = N[C@@H](Cc1ccc([N+](=O)[O-])cc1)C(=O)O; Phg = N[C@H](C(=O)O)c1ccccc1; Nle = CCCC[C@H](N)C(=O)O; Nva = CCC[C@H](N)C(=O)O; Abu = CC[C@H](N)C(=O)O

Key:
[1] = target: D(2) dopamine receptor (Bos taurus) (UniProt P20288); experiment: Ability to enhance the binding of [3H]ADTN to dopamine receptor D2 isolated from bovine striatal membranes; inactive
Sequence of D(2) dopamine receptor (Bos taurus) (P20288 whole entry): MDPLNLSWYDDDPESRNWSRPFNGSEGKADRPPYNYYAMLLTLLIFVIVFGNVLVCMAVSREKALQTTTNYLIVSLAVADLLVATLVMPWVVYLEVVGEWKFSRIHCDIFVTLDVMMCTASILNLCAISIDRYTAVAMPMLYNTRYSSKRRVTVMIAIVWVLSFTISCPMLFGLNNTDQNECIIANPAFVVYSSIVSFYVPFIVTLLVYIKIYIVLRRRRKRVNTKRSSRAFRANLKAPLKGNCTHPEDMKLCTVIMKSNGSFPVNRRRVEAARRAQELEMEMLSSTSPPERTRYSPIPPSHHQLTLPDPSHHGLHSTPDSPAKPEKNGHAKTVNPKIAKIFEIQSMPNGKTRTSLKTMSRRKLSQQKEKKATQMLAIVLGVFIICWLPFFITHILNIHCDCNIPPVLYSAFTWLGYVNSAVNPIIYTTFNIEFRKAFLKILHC
How it was run: (§1)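 Membranes from freshly dissected bovine caudate, homogenized in 50 mM Tris-HCl/1 mM EDTA pH 7.4, centrifuged twice at 27000g. Resuspended in Tris-HCl with ascorbate, MnCl2, DTT, PMSF, soybean trypsin inhibitor and bacitracin. 0.2–0.3 mg protein incubated with 8 nM [3H]ADTN ± peptide (10⁻¹²–10⁻⁴ M) for 10 min at 37 °C in triplicate. GF/B filtration, scintillation counting, % increase in specific binding over control.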

[2] = target: D(2) dopamine receptor (Bos taurus) (UniProt P20288); experiment: Ability to enhance the binding of [3H]-ADTN to Dopamine receptor D2 isolated from bovine caudate membranes at 1 uM concentration; how it was run: as §1
[3] = target: D(2) dopamine receptor (Bos taurus) (UniProt P20288); experiment: Ability to stimulate the binding of [3H]ADTN to Dopamine receptor D2 isolated from bovine striatal membranes at 1 uM concentration; how it was run: as §1
[4] = target: D(2) dopamine receptor (Bos taurus) (UniProt P20288); experiment: Ability to enhance the binding of [3H]ADTN to Dopamine receptor D2 isolated from bovine striatal membranes; maximum effect at 0.1 uM; how it was run: as §1

Row | SMILES | Activity [1] | further results
1 | NC(=O)CNC(=O)[C@H](CCc1ccccc1)NC(=O)[C@H]1CCCN1 | inactive | –
2 | CCC[C@H](NC(=O)[C@@H]1CCCN1)C(=O)NCC(N)=O (H-Pro-[Nva]-Gly-NH2) | inactive | –
3 | NC(=O)CNC(=O)[C@H](CCc1ccccc1)NC(=O)[C@@H]1CCCN1 | inactive | –
4 | CC(C)C[C@H](NC(=O)[C@@H]1CCCN1)C(=O)NCC(N)=O (H-Pro-Leu-Gly-NH2) | – | Stimulation [2]: 27%
5 | NC(=O)CNC(=O)[C@H](Cc1ccccc1)NC(=O)[C@@H]1CCCN1 (H-Pro-Phe-Gly-NH2) | – | Stimulation [3]: 31%
6 | CC[C@H](NC(=O)[C@@H]1CCCN1)C(=O)NCC(N)=O (H-Pro-[Abu]-Gly-NH2) | inactive | –
7 | CCCC[C@H](NC(=O)[C@@H]1CCCN1)C(=O)NCC(N)=O (H-Pro-[Nle]-Gly-NH2) | – | Activity [4]: Active
8 | NC(=O)CNC(=O)[C@@H](NC(=O)[C@@H]1CCCN1)c1ccccc1 (H-Pro-[Phg]-Gly-NH2) | inactive | –

The next lines start with results.

Row | Activity [1] | SMILES | further results
9 | inactive | NC(=O)CNC(=O)[C@H](Cc1ccc([N+](=O)[O-])cc1)NC(=O)[C@@H]1CCCN1 (H-Pro-[Phe(4-NO2)]-Gly-NH2) | –
10 | inactive | CC[C@H](C)[C@H](NC(=O)[C@@H]1CCCN1)C(=O)NCC(N)=O (H-Pro-Ile-Gly-NH2) | –
11 | inactive | COc1ccc(C[C@H](NC(=O)[C@@H]2CCCN2)C(=O)NCC(N)=O)cc1 (H-Pro-Tyr(Me)-Gly-NH2) | –
